From PubChem
RGS4 pot – potentiators or activators of RGS4; HEK293 M3R/inducible RGS4, carbachol calcium flux Fluo4; hits give low values; 0.92% of 310,000 active; B-score at 10 µM;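 active means B-score of the integrated calcium signal more than 4 SD below the library mean, with starting fluorescence not abnormally high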;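 further: negative B-score means reduced calcium response which marks RGS4 activation or potentiation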
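System: HEK293 FlpIn-TREx cells, stable M3R, doxycycline-inducible RGS4. Timing: overnight RGS4 induction, 30 min dye load 37 °C, 20 min compound RT. Also added: carbachol, ECmax concentration. Measured by: Fluo4 fluorescence kinetic imaging of calcium. Evaluation: integrated calcium ratio converted to B score.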
MrgX1 antag – antagonists of human MrgX1 receptor; Q96LB2; AID 588676; B-score at 10 µM; MRGX1-HEK293 calcium flux, Fluo-4, BAM8-22 antagonism; hits give low values; 1.3% of 310,000 active;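 active means calcium-response B-score plate-corrected more than 3 library SD below zero, starting fluorescence within 5 deviations, no agonist response on first addition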;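 further: peak minus trough fluorescence over baseline after final BAM8-22 challenge near maximal dose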
Target sequence (Q96LB2 whole entry, looked up): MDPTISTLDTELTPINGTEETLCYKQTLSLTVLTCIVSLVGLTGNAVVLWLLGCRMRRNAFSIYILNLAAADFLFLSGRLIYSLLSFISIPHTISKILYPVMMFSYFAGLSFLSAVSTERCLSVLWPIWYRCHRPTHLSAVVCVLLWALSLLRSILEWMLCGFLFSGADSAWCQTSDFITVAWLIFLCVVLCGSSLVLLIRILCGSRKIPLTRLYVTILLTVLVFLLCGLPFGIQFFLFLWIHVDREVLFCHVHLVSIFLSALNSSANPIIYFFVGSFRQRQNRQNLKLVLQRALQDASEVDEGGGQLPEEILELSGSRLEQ
MrgX1 agonist – agonists of human MrgX1 receptor; AID 588627; MrgX1-HEK293 cells, Fluo-4 calcium fluorescence, agonist mode; hits give high values; 0.44% of 310,000 active; B-score at 10 µM;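 active means calcium response B-score plate-corrected fluorescence ratio at least 3 library SD, with starting fluorescence B-score inside 5 SD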
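Test system: HEK293 cells stably expressing human MrgX1 receptor; Input: fifteen thousand cells per well; Dosing: compound delivered in addition one of three; Schedule: overnight seeding, then 1 h dark dye loading; Technique: Fluo-4 NW calcium fluorescence; Measure: B-scored fluorescence response ratio; Controls: positive and negative controls per plate.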
MrgX1 allo act – allosterically activates human MrgX1 receptor signaling; 0.63% of 310,000 active; B-score at 10 µM; MrgX1-HEK293, Fluo-4 calcium flux, FDSS; hits give high values; Q96LB2;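 active means plate-corrected calcium response at least 3 library SD above typical, normal starting fluorescence, not activating the receptor alone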;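 further: compound read alongside a low EC10 to EC30 dose of BAM8-22 agonist; peak minus trough fluorescence over baseline measured at the second addition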
RGS4 inh – human RGS4 inhibition; P49798; HEK293 M3R/RGS4 inducible, Fluo-4 calcium flux; hits give high values; triggered by carbachol at its EC20; B-score at 10 µM; 0.45% of 310,000 active;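 active means B-score, a plate-corrected calcium signal, over three deviations above library mean, with baseline fluorescence within five deviations of library mean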;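 further: RGS4 expression induced by doxycycline in cells with stable M3 receptor; B-score is computed from the integrated fluorescence ratio over baseline after carbachol; higher B-score means a larger calcium signal and so more RGS4 inhibition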
Target sequence (P49798 whole entry, looked up): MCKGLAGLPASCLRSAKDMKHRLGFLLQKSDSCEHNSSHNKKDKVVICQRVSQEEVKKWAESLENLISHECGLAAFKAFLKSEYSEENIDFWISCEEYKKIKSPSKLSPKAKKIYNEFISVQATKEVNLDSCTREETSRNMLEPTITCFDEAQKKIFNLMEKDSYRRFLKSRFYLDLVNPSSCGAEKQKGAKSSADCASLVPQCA
MrgX1 allo conf – human MrgX1 positive allosteric modulation, re-confirmation | shares compounds with MrgX1 allo act | MrgX1-HEK293, Fluo-4 calcium fluorescence, FDSS | activation (ratio percentage), % at 10 µM | 13% of 1,200 active | AID 602413;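 active means ratio at least 3 SD above the weak peptide control, stable starting fluorescence, no direct agonism earlier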;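 further: compound followed by low BAM8-22 agonist challenge near EC20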
MrgX1 ant reconf – reconfirmed antagonist of human MrgX1 receptor signaling; 19% of 2,300 active; remaining BAM8-22 calcium response % of control (hits give low values), % at 10 µM; MrgX1-HEK293, BAM8-22 calcium flux, Fluo-4; hits give low values; shares compounds with MrgX1 antag;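 active means remaining agonist calcium response no higher than 100% minus 3 SD of agonist-only control wells, with starting fluorescence near control levels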;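 further: agonist BAM8-22 given at a near maximal EC90 to ECmax level; peak minus minimum fluorescence divided by baseline after agonist addition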
HEK293 Ca flux – activity in parental HEK293 cells lacking MrgX1; Fluo-4 calcium fluorescence, FDSS; fluorescence ratio F(max-min)/F0 at 10 µM; 2% of 4,000 active; shares compounds with MrgX1 antag;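 active means duplicate-averaged calcium fluorescence ratio at least three times the standard deviation of buffer wells, a nonspecific response in parental cells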
HEK293 Ca counter – MrgX1 allosteric activator counter-screen hit in parental HEK293 cells; shares compounds with MrgX1 antag; parental HEK293 calcium flux, Fluo-4 fluorescence ratio; hits give high values; fluorescence ratio F(max-min)/F0 at 10 µM; 0.4% of 4,000 active; AID 624114;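 active means calcium fluorescence ratio, averaged over duplicates, at least 3 SD of the buffer-well ratio, meaning a nonspecific response in receptor-free cells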;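 further: untransfected parental HEK293 lacking MrgX1 used as counterscreen for MrgX1 allosteric activators; fluorescence change taken during the second addition on a kinetic imager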
HEK293 Ca cntr2 – activity in parental HEK293 cells lacking MrgX1 receptor | fluorescence ratio F(max-min)/F0 at 10 µM | 8.7% of 4,000 active | shares compounds with MrgX1 antag | Fluo-4 calcium fluorescence (FDSS); hits give high values | AID 624115;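 active means calcium fluorescence ratio at least three times the spread of buffer wells, meaning a non-specific response in parental cells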
Starred values were filed as active, the others as inactive; i = inactive; . = no result shown. Most compounds without a hit are left out; they make up all but 3.5% or so of the library.

SMILES	RGS4 pot	MrgX1 antag	MrgX1 agonist	MrgX1 allo act	RGS4 inh	MrgX1 allo conf	HEK293 Ca flux	HEK293 Ca counter	HEK293 Ca cntr2	others
CCOc1ccccc1NC(=O)c1ccccc1NS(C)(=O)=O	i	i	i	23.2*	i	78.6%*	i	i	i
Nc1nnnn1/N=C/c1cc(Br)ccc1O	i	i	i	i	i	.	.	.	.
COCCCn1c(SCC(=O)N2CC(=O)Nc3ccccc32)nnc1-c1ccoc1C	i	i	i	i	i	.	.	.	.
O=C(O)c1ccccc1NC(c1ccccc1)c1ccc(Cl)cc1 (stereo not given)	i	i	i	i	i	.	.	.	.
CCOC(=O)Cc1csc(NC(=O)c2cc3ccccc3o2)n1	i	i	i	6.78*	i	i	i	i	i
COc1cc(NC(=O)c2cccs2)c(C(=O)OCC(=O)NC(=O)NCc2ccccc2)cc1OC	i	i	i	i	i	.	.	.	.
CCOc1ccccc1NC(=O)CSc1ccccc1	i	i	i	6.91*	i	i	i	i	i
NC(=O)CC(NC(=O)Cc1cccc2ccccc12)c1ccc(NCCCN2CCCC2=O)c([N+](=O)[O-])c1 (stereo not given)	i	i	i	i	i	.	.	.	.
CCCn1c(=O)c(C(=O)Nc2cccc(C)c2)c(O)c2ccccc21	i	i	i	7.16*	i	i	i	i	i
O=C(NCCNCc1cccs1)c1ccccc1F	i	i	i	i	i	.	.	.	.
CCC(C)n1c(NC(=O)c2ccccc2)c(C#N)c2nc3ccccc3nc21 (stereo not given)	i	i	i	7.95*	i	i	i	i	i
CN(C)S(=O)(=O)c1ccc(Cl)c(NC(=O)CSc2nc3ccccc3c(=O)n2CCCN2CCOCC2)c1	i	i	i	i	i	.	.	.	.
O=C(NCc1cccc(Cl)c1)c1ccc2c(c1)OCCO2	i	i	i	i	i	.	.	.	.
COc1cc2c(cc1OC)C1(Nc3c-2c(C)nn3-c2ccccc2)C(=O)Nc2ccccc21 (stereo not given)	.	i	i	6.7*	.	i	i	i	i
O=C(c1cc(-c2cccc(Cl)c2)on1)N1CCCCCC1	i	i	i	12.5*	i	i	i	i	i
O=C(c1ccncc1)c1ccc(N2CCN(C3CC(=O)N(Cc4cccs4)C3=O)CC2)cc1 (stereo not given)	i	i	i	6.88*	i	i	i	i	i
NC(=O)c1oc2ccccc2c1NC(=O)C1CCCCC1	i	i	i	10.1*	i	i	i	i	i
Cc1cc(Cl)ccc1OC(C)C(=O)Nc1ccc(S(=O)(=O)Nc2cnc3ccccc3n2)cc1 (stereo not given)	i	-6.74*	i	7.59*	i	i	i	i	i	MrgX1 ant reconf=81.0%*
CN(c1ccc(C(=O)Nc2ccc(Cl)cn2)cc1)S(=O)(=O)c1ccccc1	i	i	i	9.73*	i	i	i	i	i
CCC(C)NC(=O)CN1c2cccc3cccc(c23)S1(=O)=O (stereo not given)	i	i	i	i	i	.	.	.	.
CC(=O)Cc1nsc(NC(=O)c2ccc(-c3cc(Cl)ccc3Cl)o2)n1	i	i	i	39.7*	i	32.0%*	i	i	i
CS(=O)(=O)N1N=C(c2cccs2)CC1c1ccc(F)cc1 (stereo not given)	i	i	i	21*	i	i	i	i	i
